In brackets after ≈: the same amount, converted by molar mass. Square brackets hold non-standard residues; d marks the D form. Peptide text beside a SMILES is read from it. * marks the point of attachment. Dha = C=C(N)C(=O)O; X1 = O=C(c1cscn1)*
How the values were obtained:
[1] = test system: Bacillus subtilis; experiment: Antibacterial activity against Bacillus subtilis ATCC 6633 assessed as growth inhibition after 24 hrs by CLSI M7-A9 broth microdilution method; format: functional; details: ATCC 6633, 24 h
How it was run: (§1)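 Isolates from frozen stocks subcultured at least twice on sheep blood agar and grown 24 h before testing. Inoculum made by direct suspension in saline to 0.5 McFarland turbidity. MIC determined by broth microdilution in Mueller-Hinton broth following CLSI M7-A9, incubated at 35 °C for 24 h.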

[2] = test system: Staphylococcus aureus; experiment: Antibacterial activity against Staphylococcus aureus assessed as growth inhibition after 24 hrs by CLSI M7-A9 broth microdilution method; format: functional; how it was run: as §1
[3] = test system: Cutibacterium acnes; experiment: Antibacterial activity against Propionibacterium acnes assessed as growth inhibition after 24 hrs by CLSI M11-A8 broth microdilution method; format: functional
How it was run: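 This anaerobe was subcultured at least twice from frozen stock on supplemented Brucella agar and grown 48 h before testing. Inoculum was a direct saline suspension at 0.5 McFarland. MIC was by microdilution in Brucella broth with hemin (5 μg/mL), vitamin K1 and 5% lysed horse blood per CLSI M11-A8, 35 °C for 24 h under anaerobic conditions.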

[4] = test system: Micrococcus luteus; experiment: Antibacterial activity against Micrococcus luteus ATCC 9341 assessed as growth inhibition after 24 hrs by CLSI M7-A9 broth microdilution method; format: functional; details: ATCC 9341, 24 h; how it was run: as §1
[5] = Solubility of the compound in 0.1 M phosphate buffer after 48 hrs by spectrophotometer analysis; format: physicochemical
How it was run: (§2)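 About 1 mg of solid was combined with a known volume of solvent so that the solution was saturated. It was vortexed 1 min, shaken 48 h and centrifuged at 10000 rpm for 3 min. Dissolved compound in the supernatant was measured by absorbance at 304 nm.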

[6] = Solubility of the compound in water after 48 hrs by spectrophotometer analysis; format: physicochemical; how it was run: as §2

SMILES	MIC [1] [µg/mL]	MIC [2] [µg/mL]	MIC [3] [µg/mL]	MIC [4] [µg/mL]	solubility at 48 h [5] [µg/mL]	solubility at 48 h [6] [µg/mL]
CCOC(=O)c1csc(-c2ccc3c(n2)-c2csc(n2)-c2csc(n2)[C@@H]2CCCN2C(=O)[C@H](Cc2ccc(O)cc2)NC(=O)c2csc(n2)[C@H](Cc2ccccc2)NC(=O)c2csc(n2)[C@H](CC(N)=O)NC(=O)c2nc-3oc2C)n1	> 8	> 8	4 (≈ 3.43 µM)	2 (≈ 1.71 µM)	–	–
C=C(NC(=O)C(=C)NC(=O)[C@@H]1CCCN1C(=O)[C@H](C)NC(=O)C(=C)NC(=O)c1csc(-c2ccc3c(n2)-c2csc(n2)-c2csc(n2)[C@@H]2CCCN2C(=O)[C@H](Cc2ccc(O)cc2)NC(=O)[C@H]2CSC(=N2)[C@H](Cc2ccccc2)NC(=O)c2csc(n2)[C@H](CC(N)=O)NC(=O)c2nc-3oc2C)n1)C(N)=O	0.25 (≈ 0.165 µM)	0.25 (≈ 0.165 µM)	0.125 (≈ 0.0825 µM)	0.5 (≈ 0.33 µM)	–	–
CCOC(=O)c1csc(-c2ccc3c(n2)-c2csc(n2)-c2csc(n2)[C@@H]2CCCN2C(=O)[C@H](Cc2ccc(O)cc2)NC(=O)C2CSC(=N2)[C@H](Cc2ccccc2)NC(=O)c2csc(n2)[C@H](CC(N)=O)NC(=O)c2nc-3oc2C)n1 (stereo partly drawn)	8 (≈ 6.84 µM)	> 8	4 (≈ 3.42 µM)	4 (≈ 3.42 µM)	–	–
C=C(NC(=O)[C@@H]1CCCN1C(=O)[C@H](C)NC(=O)C(=C)NC(=O)c1csc(-c2ccc3c(n2)-c2csc(n2)-c2csc(n2)[C@@H]2CCCN2C(=O)[C@H](Cc2ccc(O)cc2)NC(=O)C2CSC(=N2)[C@H](Cc2ccccc2)NC(=O)c2csc(n2)[C@H](CC(N)=O)NC(=O)c2nc-3oc2C)n1)C(N)=O (stereo partly drawn)	0.5 (≈ 0.346 µM)	0.5 (≈ 0.346 µM)	0.5 (≈ 0.346 µM)	1 (≈ 0.691 µM)	–	–
Cc1oc2nc1C(=O)N[C@@H](CC(N)=O)c1nc(cs1)C(=O)N[C@@H](Cc1ccccc1)c1nc(cs1)C(=O)N[C@@H](Cc1ccc(O)cc1)C(=O)N1CCC[C@H]1c1nc(cs1)-c1nc(cs1)-c1nc(-c3nc(C(=O)O)cs3)ccc1-2	8 (≈ 7.02 µM)	2 (≈ 1.76 µM)	2 (≈ 1.76 µM)	> 8	23 (≈ 20.2 µM)	–
C=C(NC(=O)C(=C)NC(=O)[C@@H]1CCCN1C(=O)[C@H](C)NC(=O)C(=C)NC(=O)c1cscn1)C(N)=O (X1-[Dha]AP[Dha][Dha]-NH2)	> 8	> 8	8 (≈ 15.9 µM)	2 (≈ 3.97 µM)	6650 (≈ 13200 µM)	4660 (≈ 9260 µM)
C=C(NC(=O)C(=C)NC(=O)[C@@H]1CCCN1C(=O)[C@H](C)NC(=O)C(=C)NC(=O)c1csc(-c2ccc3c(n2)-c2csc(n2)-c2csc(n2)[C@@H]2CCCN2C(=O)[C@H](Cc2ccc(O)cc2)NC(=O)c2csc(n2)[C@H](Cc2ccccc2)NC(=O)c2csc(n2)[C@H](CC(N)=O)NC(=O)c2nc-3oc2C)n1)C(N)=O	1 (≈ 0.661 µM)	0.5 (≈ 0.33 µM)	8 (≈ 5.28 µM)	2 (≈ 1.32 µM)	–	–
C=C(NC(=O)[C@@H]1CCCN1C(=O)[C@H](C)NC(=O)C(=C)NC(=O)c1csc(-c2ccc3c(n2)-c2csc(n2)-c2csc(n2)[C@@H]2CCCN2C(=O)[C@H](Cc2ccc(O)cc2)NC(=O)c2csc(n2)[C@H](Cc2ccccc2)NC(=O)c2csc(n2)[C@H](CC(N)=O)NC(=O)c2nc-3oc2C)n1)C(N)=O	0.5 (≈ 0.346 µM)	0.5 (≈ 0.346 µM)	8 (≈ 5.54 µM)	2 (≈ 1.38 µM)	–	–
C=C(NC(=O)c1csc(-c2ccc3c(n2)-c2csc(n2)-c2csc(n2)[C@@H]2CCCN2C(=O)[C@H](Cc2ccc(O)cc2)NC(=O)C2CSC(=N2)[C@H](Cc2ccccc2)NC(=O)c2csc(n2)[C@H](CC(N)=O)NC(=O)c2nc-3oc2C)n1)C(=O)N[C@@H](C)C(=O)N1CCC[C@H]1C(N)=O (stereo partly drawn)	0.25 (≈ 0.181 µM)	0.25 (≈ 0.181 µM)	0.125 (≈ 0.0907 µM)	0.5 (≈ 0.363 µM)	–	–
Cc1oc2nc1C(=O)N[C@@H](CC(N)=O)c1nc(cs1)C(=O)N[C@@H](Cc1ccccc1)c1nc(cs1)C(=O)N[C@@H](Cc1ccc(O)cc1)C(=O)N1CCC[C@H]1c1nc(cs1)-c1nc(cs1)-c1nc(-c3nc(C(N)=O)cs3)ccc1-2	8 (≈ 7.03 µM)	1 (≈ 0.878 µM)	8 (≈ 7.03 µM)	> 8	7 (≈ 6.15 µM)	–
C=C(NC(=O)c1csc(-c2ccc3c(n2)-c2csc(n2)-c2csc(n2)[C@@H]2CCCN2C(=O)[C@H](Cc2ccc(O)cc2)NC(=O)c2csc(n2)[C@H](Cc2ccccc2)NC(=O)c2csc(n2)[C@H](CC(N)=O)NC(=O)c2nc-3oc2C)n1)C(=O)N[C@@H](C)C(=O)N1CCC[C@H]1C(N)=O	8 (≈ 5.82 µM)	0.5 (≈ 0.363 µM)	4 (≈ 2.91 µM)	2 (≈ 1.45 µM)	–	–
Cc1oc2nc1C(=O)N[C@@H](CC(N)=O)c1nc(cs1)C(=O)N[C@@H](Cc1ccccc1)c1nc(cs1)C(=O)N[C@@H](Cc1ccc(O)cc1)C(=O)N1CCC[C@H]1c1nc(cs1)-c1nc(cs1)-c1nc(-c3nc(C(=O)N[C@H]4CC[C@H](C(=O)O)CC4)cs3)ccc1-2	0.03 (≈ 0.0237 µM)	0.03 (≈ 0.0237 µM)	0.06 (≈ 0.0474 µM)	0.5 (≈ 0.395 µM)	18 (≈ 14.2 µM)	–

Reference: ChEMBL document CHEMBL3259713, “Dissecting the structure of thiopeptides: assessment of thiazoline and tail moieties of baringolin and antibacterial activity optimization” (J Med Chem, 2014)
